Experimental data reported in ChEMBL document CHEMBL3745617 (J Med Chem, 2015).
Active and inactive are the calls of the source. The calls are words filed in the database; no cut-off is given here.

Columns and labels:
[1] = target: Tyrosine-protein kinase Lck (Homo sapiens) (UniProt P06239); test: Inhibition of LCK (unknown origin) expressed in BaF3 cells assessed as inhibition of cell proliferation after 72 hrs by CelltiterGlo assay; format: cell-based
[2] = target: Proto-oncogene tyrosine-protein kinase receptor Ret (Homo sapiens) (UniProt P07949); test: Inhibition of RET (unknown origin) expressed in BaF3 cells assessed as inhibition of cell proliferation after 72 hrs by CelltiterGlo assay; format: cell-based
[3] = target: Tyrosine-protein kinase JAK3 (Homo sapiens) (UniProt P52333); test: Inhibition of JAK3 (unknown origin) expressed in BaF3 cells assessed as inhibition of cell proliferation after 72 hrs by CelltiterGlo assay; format: cell-based
Tyrosine-protein kinase JAK3 (Homo sapiens), sequence (P52333 whole entry): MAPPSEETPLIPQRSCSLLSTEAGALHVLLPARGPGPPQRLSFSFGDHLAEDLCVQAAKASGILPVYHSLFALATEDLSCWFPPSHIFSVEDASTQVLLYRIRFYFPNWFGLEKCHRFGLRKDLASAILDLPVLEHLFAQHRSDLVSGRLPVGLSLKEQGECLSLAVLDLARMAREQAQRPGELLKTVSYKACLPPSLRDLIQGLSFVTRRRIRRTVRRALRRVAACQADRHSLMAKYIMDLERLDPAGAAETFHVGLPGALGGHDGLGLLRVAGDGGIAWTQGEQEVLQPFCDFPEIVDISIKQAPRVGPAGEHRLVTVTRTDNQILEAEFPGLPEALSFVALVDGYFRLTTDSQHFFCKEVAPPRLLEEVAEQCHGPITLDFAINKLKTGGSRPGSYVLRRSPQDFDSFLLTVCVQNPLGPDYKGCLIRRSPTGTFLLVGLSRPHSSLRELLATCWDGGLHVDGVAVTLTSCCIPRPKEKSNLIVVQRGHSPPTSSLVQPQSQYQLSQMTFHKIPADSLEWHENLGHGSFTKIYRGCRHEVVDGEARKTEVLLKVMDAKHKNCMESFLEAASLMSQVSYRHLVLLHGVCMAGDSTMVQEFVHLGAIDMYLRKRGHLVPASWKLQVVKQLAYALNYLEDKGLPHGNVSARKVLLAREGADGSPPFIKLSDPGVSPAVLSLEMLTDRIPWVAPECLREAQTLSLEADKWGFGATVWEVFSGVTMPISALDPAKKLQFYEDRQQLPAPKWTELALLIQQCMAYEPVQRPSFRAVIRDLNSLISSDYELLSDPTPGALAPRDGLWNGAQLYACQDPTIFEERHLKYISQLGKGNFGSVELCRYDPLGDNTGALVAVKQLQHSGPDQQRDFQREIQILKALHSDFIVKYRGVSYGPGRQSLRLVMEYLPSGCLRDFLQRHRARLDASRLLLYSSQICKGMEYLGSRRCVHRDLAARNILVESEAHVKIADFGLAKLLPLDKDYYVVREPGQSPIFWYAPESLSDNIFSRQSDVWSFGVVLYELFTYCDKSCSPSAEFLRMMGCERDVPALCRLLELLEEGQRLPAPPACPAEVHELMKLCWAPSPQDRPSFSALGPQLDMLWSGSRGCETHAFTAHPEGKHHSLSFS

[4] = target: Cytoplasmic tyrosine-protein kinase BMX (Homo sapiens) (UniProt P51813); test: Inhibition of BMX (unknown origin) expressed in BaF3 cells assessed as inhibition of cell proliferation after 72 hrs by CelltiterGlo assay; format: cell-based
Cytoplasmic tyrosine-protein kinase BMX (Homo sapiens), sequence (P51813 whole entry): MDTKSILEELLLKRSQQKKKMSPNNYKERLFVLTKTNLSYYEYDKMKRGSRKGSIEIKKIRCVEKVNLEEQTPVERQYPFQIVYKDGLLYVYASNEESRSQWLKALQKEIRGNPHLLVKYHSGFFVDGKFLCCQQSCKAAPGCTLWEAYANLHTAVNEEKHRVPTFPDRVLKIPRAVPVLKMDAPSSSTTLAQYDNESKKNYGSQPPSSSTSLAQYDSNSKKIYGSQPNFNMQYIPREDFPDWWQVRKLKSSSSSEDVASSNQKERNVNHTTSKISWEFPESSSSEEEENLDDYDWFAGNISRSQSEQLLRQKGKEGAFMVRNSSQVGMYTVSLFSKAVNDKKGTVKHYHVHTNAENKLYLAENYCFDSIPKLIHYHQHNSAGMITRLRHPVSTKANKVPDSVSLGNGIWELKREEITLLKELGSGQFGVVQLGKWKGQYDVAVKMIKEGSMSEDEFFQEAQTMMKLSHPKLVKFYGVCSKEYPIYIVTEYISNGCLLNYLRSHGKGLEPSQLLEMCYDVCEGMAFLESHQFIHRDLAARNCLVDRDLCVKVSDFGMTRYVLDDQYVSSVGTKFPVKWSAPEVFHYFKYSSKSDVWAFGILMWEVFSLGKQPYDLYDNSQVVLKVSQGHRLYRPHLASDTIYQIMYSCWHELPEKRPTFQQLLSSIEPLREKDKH

[5] = target: Tyrosine-protein kinase HCK (Homo sapiens) (UniProt P08631); test: Inhibition of HCK (unknown origin) expressed in BaF3 cells assessed as inhibition of cell proliferation after 72 hrs by CelltiterGlo assay; format: cell-based
Tyrosine-protein kinase HCK (Homo sapiens), sequence (P08631 2-526 limits assumed): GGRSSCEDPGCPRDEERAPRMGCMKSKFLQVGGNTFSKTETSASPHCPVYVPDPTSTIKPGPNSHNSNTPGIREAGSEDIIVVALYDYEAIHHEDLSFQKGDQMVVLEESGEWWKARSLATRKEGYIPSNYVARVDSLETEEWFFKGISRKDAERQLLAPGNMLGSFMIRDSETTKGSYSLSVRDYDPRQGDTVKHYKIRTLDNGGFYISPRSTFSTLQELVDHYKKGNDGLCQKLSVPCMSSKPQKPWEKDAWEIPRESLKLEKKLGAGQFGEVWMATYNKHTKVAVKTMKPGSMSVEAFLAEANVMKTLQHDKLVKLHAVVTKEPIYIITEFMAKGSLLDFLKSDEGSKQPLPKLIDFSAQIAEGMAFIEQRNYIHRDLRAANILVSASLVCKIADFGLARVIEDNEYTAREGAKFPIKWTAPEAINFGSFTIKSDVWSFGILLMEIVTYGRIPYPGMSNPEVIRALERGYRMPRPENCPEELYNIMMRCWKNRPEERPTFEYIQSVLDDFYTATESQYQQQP

[6] = target: Platelet-derived growth factor receptor beta (Homo sapiens) (UniProt P09619); test: Inhibition of PDGFRB (unknown origin) expressed in BaF3 cells assessed as inhibition of cell proliferation after 72 hrs by CelltiterGlo assay; format: cell-based
Platelet-derived growth factor receptor beta (Homo sapiens), sequence (P09619 whole entry): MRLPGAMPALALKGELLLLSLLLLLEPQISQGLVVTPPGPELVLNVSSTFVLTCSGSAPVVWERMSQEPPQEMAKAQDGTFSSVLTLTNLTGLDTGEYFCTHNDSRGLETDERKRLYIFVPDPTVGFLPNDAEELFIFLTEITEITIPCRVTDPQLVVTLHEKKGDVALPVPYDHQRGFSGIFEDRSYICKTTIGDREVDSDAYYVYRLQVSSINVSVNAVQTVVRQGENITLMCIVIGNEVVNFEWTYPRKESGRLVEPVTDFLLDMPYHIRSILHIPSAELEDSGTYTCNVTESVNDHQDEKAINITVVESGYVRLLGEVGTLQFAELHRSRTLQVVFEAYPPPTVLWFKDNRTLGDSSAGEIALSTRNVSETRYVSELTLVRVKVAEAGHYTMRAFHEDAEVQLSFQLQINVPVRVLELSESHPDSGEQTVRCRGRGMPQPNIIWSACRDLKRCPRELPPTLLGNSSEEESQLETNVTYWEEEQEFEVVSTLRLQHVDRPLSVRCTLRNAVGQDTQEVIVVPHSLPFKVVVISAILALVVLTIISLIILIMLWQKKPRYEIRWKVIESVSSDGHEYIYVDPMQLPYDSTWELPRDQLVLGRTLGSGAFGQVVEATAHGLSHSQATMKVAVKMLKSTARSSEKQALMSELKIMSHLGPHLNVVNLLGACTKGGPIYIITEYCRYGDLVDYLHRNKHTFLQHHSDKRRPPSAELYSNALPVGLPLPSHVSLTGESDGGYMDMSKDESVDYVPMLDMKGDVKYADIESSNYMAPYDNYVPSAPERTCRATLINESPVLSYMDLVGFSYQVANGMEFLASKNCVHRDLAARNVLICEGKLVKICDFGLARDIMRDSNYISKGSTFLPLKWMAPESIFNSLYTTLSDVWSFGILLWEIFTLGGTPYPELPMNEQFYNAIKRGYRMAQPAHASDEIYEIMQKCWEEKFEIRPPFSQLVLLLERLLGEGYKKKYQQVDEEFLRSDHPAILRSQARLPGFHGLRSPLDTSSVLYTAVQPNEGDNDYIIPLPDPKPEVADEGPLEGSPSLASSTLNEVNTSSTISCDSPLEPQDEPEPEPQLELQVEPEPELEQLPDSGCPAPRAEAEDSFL

[7] = Antiproliferative activity against human MOLM14 cells after 72 hrs by CelltiterGlo assay; format: functional; conditions: MOLM-14, 72 h
[8] = Antiproliferative activity against human SU-DHL-2 cells after 72 hrs by CelltiterGlo assay; format: functional; conditions: SU-DHL-2, 72 h
[9] = Antiproliferative activity against human U2932 cells after 72 hrs by CelltiterGlo assay; format: functional; conditions: U2932, 72 h
[10] = Antiproliferative activity against human JVM2 cells after 72 hrs by CelltiterGlo assay; format: functional; conditions: JVM-2, 72 h
[11] = Antiproliferative activity against human NAMALWA cells after 72 hrs by CelltiterGlo assay; format: functional; conditions: NAMALVA
[12] = Antiproliferative activity against human NB4 cells after 72 hrs by CelltiterGlo assay; format: functional; conditions: NB-4, 72 h
[13] = Cmax in Sprague-Dawley rat at 1 mg/kg, iv; format: ADME, organism-based; set-up: dose 1 mg/kg, route intravenous; conditions: in vivo
[14] = AUC (0 to infinity) in Sprague-Dawley rat at 1 mg/kg, iv; format: ADME, organism-based; set-up: dose 1 mg/kg, route intravenous, time infinity; conditions: in vivo
[15] = Apparent volume of distribution in Sprague-Dawley rat at 1 mg/kg, iv; format: ADME, organism-based; conditions: in vivo, read-out: Vd(app)
[16] = Half life in Sprague-Dawley rat at 10 mg/kg, po; format: ADME, organism-based; conditions: in vivo
[17] = Mean residence time (0 to infinity) in Sprague-Dawley rat at 10 mg/kg, po; format: ADME, organism-based; conditions: in vivo
Mus musculus = test: Toxicity in nu/nu mouse xenografted with human MV4-11 cells assessed as body weight at 12.5 to 50 mg/kg/day administered via oral gavge; format: organism-based; conditions: in vivo
Outline: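 Female nu/nu mice carried established MV4-11 xenografts. Daily oral gavage of 12.5, 25.0 or 50.0 mg/kg/d, or vehicle, began once tumors reached 200 to 400 mm3. Each group had 5 animals, and body weight was tracked over a 22-day treatment period. Data are given as mean ± SEM.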

MV4-11 [18] = test: Antitumor activity against human MV4-11 cells xenografted in nu/nu mouse assessed as tumor weight at 12.5 mg/kg/day administered via oral gavage measured after 22 days of treatment (reference value: 2.5 g); format: functional
MV4-11 [19] = test: Antitumor activity against human MV4-11 cells xenografted in nu/nu mouse assessed as tumor weight at 50 mg/kg/day administered via oral gavage measured after 22 days of treatment (reference value: 2.5 g); format: functional
[20] = Antiproliferative activity against human MOLM13 cells after 72 hrs by CelltiterGlo assay; format: functional; conditions: MOLM-13, 72 h
MV4-11 [21] = test: Antiproliferative activity against human MV4-11 cells after 72 hrs by CelltiterGlo assay; format: functional; conditions: MV4-11, 72 h
[22] = Cytotoxicity against mouse BAF3 cells assessed as cell proliferation after 72 hrs by CelltiterGlo assay; format: cell-based
[23] = target: Tyrosine-protein kinase Blk (Homo sapiens) (UniProt P51451); test: Inhibition of BLK (unknown origin) assessed as remaining activity at 1 uM relative to control
Tyrosine-protein kinase Blk (Homo sapiens), sequence (P51451 2-505 limits assumed): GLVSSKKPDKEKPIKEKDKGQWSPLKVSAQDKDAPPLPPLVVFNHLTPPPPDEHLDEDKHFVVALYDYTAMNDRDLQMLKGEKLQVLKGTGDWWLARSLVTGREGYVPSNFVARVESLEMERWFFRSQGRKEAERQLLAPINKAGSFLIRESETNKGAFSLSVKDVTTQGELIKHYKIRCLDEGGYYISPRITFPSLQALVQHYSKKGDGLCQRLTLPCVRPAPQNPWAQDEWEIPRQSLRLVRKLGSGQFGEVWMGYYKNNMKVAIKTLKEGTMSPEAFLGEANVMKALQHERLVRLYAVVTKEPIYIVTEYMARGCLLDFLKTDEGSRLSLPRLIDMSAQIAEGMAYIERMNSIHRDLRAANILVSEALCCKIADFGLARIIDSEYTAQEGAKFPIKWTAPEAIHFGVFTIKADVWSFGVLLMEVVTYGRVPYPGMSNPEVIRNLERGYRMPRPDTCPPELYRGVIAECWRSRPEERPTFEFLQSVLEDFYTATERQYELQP
Outline: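 KinomeScan competitive binding panel of 468 kinases. Compound tested at a single 1 µM concentration. Read-out is percent of kinase activity remaining relative to a DMSO control.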

[24] = target: Dual specificity mitogen-activated protein kinase kinase 5 (Homo sapiens) (UniProt Q13163); test: Inhibition of MEK5 (unknown origin) assessed as remaining activity at 1 uM relative to control
Dual specificity mitogen-activated protein kinase kinase 5 (Homo sapiens), sequence (Q13163 whole entry): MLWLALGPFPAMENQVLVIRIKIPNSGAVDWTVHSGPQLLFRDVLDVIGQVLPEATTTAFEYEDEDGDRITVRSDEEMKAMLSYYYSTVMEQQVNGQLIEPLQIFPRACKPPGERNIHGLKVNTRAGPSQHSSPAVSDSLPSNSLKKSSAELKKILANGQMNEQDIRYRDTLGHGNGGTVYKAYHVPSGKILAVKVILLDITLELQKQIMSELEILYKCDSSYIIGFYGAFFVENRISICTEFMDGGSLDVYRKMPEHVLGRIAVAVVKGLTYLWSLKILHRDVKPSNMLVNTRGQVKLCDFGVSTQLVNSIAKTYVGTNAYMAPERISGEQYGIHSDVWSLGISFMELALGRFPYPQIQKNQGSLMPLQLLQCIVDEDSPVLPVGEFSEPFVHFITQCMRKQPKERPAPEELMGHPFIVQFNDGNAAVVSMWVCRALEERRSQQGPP
Outline: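 KinomeScan competition binding panel of 468 kinases, with the compound tested at 1 µM. Each kinase's result is reported as percent activity remaining relative to a DMSO control.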

[25] = target: Platelet-derived growth factor receptor beta (Homo sapiens) (UniProt P09619); test: Inhibition of PDGFRB (unknown origin) assessed as remaining activity at 1 uM relative to control
[26] = target: Tyrosine-protein kinase BTK (Homo sapiens, UniProt Q06187); test: Inhibition of BTK (unknown origin) by ADP-Glo assay
Tyrosine-protein kinase BTK, sequence (Q06187 whole entry): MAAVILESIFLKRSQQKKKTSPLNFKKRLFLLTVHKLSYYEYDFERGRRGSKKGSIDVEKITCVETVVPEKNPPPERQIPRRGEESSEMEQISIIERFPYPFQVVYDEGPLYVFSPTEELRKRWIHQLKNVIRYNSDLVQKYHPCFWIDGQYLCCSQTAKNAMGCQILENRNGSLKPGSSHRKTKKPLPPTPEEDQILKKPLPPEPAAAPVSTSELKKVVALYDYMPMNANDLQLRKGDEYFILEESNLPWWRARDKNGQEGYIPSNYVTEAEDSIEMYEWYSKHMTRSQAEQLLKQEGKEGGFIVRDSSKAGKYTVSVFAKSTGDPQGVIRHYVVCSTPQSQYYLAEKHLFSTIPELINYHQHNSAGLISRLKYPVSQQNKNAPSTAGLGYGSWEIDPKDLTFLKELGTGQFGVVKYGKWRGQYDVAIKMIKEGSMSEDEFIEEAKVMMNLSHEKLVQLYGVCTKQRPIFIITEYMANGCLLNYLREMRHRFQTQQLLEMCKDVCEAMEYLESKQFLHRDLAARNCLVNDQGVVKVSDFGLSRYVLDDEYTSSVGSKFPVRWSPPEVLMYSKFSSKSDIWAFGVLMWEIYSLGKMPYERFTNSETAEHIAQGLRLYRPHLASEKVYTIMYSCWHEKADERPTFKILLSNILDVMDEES

MV4-11 [27] = test: Cell cycle arrest in human MV4-11 cells assessed as accumulation at G0/G1 phase at 0.03 to 1 uM after 24 hrs by flow cytometry; format: functional, cell-based
[28] = Cell cycle arrest in human MOLM13 cells assessed as accumulation at G0/G1 phase at 0.03 to 1 uM after 12 hrs by flow cytometry; format: functional, cell-based; conditions: MOLM-13
MOLM-14 = test: Induction of apoptosis in human MOLM14 cells assessed as cleaved caspase-3 level at 0.03 to 1 uM after 24 hrs by immunoblot analysis; format: functional, cell-based
[29] = Half life in Sprague-Dawley rat at 1 mg/kg, iv; format: ADME, organism-based; conditions: in vivo
[30] = Tmax in Sprague-Dawley rat at 1 mg/kg, iv; format: ADME, organism-based; conditions: in vivo
[31] = target: Receptor-type tyrosine-protein kinase FLT3 (Homo sapiens) (UniProt P36888); conditions: MV4-11, 0.03 to 3 uM
[32] = target: Receptor-type tyrosine-protein kinase FLT3 (Homo sapiens) (UniProt P36888); conditions: MOLM-14, 0.03 to 3 uM
[33] = tested on: Receptor-type tyrosine-protein kinase FLT3 (Homo sapiens), P36888 [D835V]; conditions: BaF3
[34] = target: Receptor-type tyrosine-protein kinase FLT3 (Homo sapiens) (UniProt P36888); conditions: MOLM-13, 0.03 to 3 uM
[35] = target: Receptor-type tyrosine-protein kinase FLT3 (Homo sapiens) (UniProt P36888); conditions: MV4-11, 0.03 to 3 uM; remark: listed apart in the source
[36] = target: Receptor-type tyrosine-protein kinase FLT3 (Homo sapiens) (UniProt P36888); conditions: MOLM-14, 0.03 to 3 uM; remark: listed apart in the source
[37] = target: Receptor-type tyrosine-protein kinase FLT3 (Homo sapiens) (UniProt P36888); conditions: MOLM-13, 0.03 to 3 uM; remark: listed apart in the source

For `CN(C)CC(=O)N1CCC[C@@H](n2nc(-c3ccc(Oc4ccccc4)cc3)c3c(N)ncnc32)C1`, the GI50 [1] was 310 nM, the GI50 [2] was 650 nM and the GI50 [3] was 2500 nM. The GI50 [4] was 280 nM, the GI50 [5] was 880 nM and the GI50 [6] was 680 nM. It also gave a GI50 [7] of 42 nM, a GI50 [8] of 5500 nM and a GI50 [9] of 1600 nM. For the same compound, the GI50 [10] was 2600 nM, the GI50 [11] was 6400 nM and the GI50 [12] was 3800 nM. For the same compound, the Cmax [13] was 1500 ng/mL, the AUC(0-inf) [14] was 619 ng·h/mL and the Vd [15] was 3.23 L/kg. The half-life [16] was 1.24 h, the MRT inf [17] was 2.75 h and the Activity (Mus musculus) was “Non-toxic”. For the same compound, the Activity (MV4-11 [18]) was 1.54 g, the Activity (MV4-11 [19]) was 0.3 g and the GI50 [20] was 21 nM. The GI50 (MV4-11 [21]) was 22 nM, the GI50 at 72 h [22] was 4900 nM and the Activity [23] was 0.1%. The Activity [24] was 0.45%, the Activity [25] was 0.35% and the IC50 [26] was 421 nM. The Activity (MV4-11 [27]) was “Active”, the Activity [28] was “Active” and the Activity (MOLM-14) was “Active”. The half-life [29] was 1.38 h, the Tmax [30] was 1.2 min and the inhibition [31] was “Active”. The inhibition [32] was “Active”, the GI50 [33] was 3 nM and the inhibition [34] was “Active”. The inhibition [35] was “Active”, the inhibition [36] was “Active” and the inhibition [37] was “Active”.
